Data reported in PubChem BioAssay.
“And” between values parts separate entries of the source, which are not always exact repeats. Equal values may be shown once. The source made the active and inactive calls.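 The calls were made as follows, unless noted: active = current rise at least 3 SD above the untreated control mean in each of two repeat wells; inactive = the rest.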

Experiments:
[1] = nonspecific flux increase, KCNQ1-free cells – parental CHO cells, counter-screen for KCNQ1 potentiator project (AID 493006;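 active = duplicate-averaged activation above buffer control mean plus 5 SD of those controls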;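 as to activation: fluorescence ratio of max minus min over baseline after K+ and Tl+ depolarization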); settings: parental CHO-K1 cells, FluxOR thallium flux, at 10 µM; stronger effect = higher value
Method in brief: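 Material: parental CHO-K1 cells, FluxOR dye-loaded; Also added: Potassium/thallium depolarization pulse; Schedule: overnight 37 °C plating, 90 min dye, 20 min dark compound; Signal: kinetic FluxOR fluorescence, 10 s baseline, 110 s after stimulus.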

[2] = biological target: Potassium voltage-gated channel subfamily KQT member 1 (Homo sapiens) (UniProt P51787); assay: enhancement of KCNQ1 channel thallium flux – FluxOR thallium flux, CHO cells, duplicates, confirmation (AID 493007;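 active = potentiation averaged over duplicate wells exceeding buffer-only control mean by more than 3 SD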;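 as to outcome: cells depolarized by a potassium plus thallium sulfate stimulus after compound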); settings: KCNQ1 cell line, FluxOR thallium flux fluorescence, at 10 µM; stronger effect = higher value, % of reference activator effect, buffer zero
Method in brief: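 System: KCNQ1-expressing CHO cell line; technique: kinetic thallium influx fluorescence with FluxOR dye, 10 s baseline, 110 s post-stimulus; timing: dye 90 min then compound 20 min, both at room temperature; controls: buffer-only wells as 0% and R-L3 activator as 100%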

[3] = biological target: Potassium voltage-gated channel subfamily KQT member 2 (Rattus norvegicus) (UniProt O88943); assay: KCNQ2 thallium flux enhancement – KCNQ2-CHO-K1 cells, selectivity assay for KCNQ1 potentiator project (AID 493009;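 active = mean duplicate potentiation above the buffer control mean plus 5 SD of buffer wells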;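 also: assay conditions were tuned for KCNQ1 rather than KCNQ2 modulators; signal is max minus min fluorescence divided by baseline after thallium stimulus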); settings: FluxOR thallium flux fluorescence, at 10 µM; stronger effect = higher value, scaled: buffer 0, activator control 100
[4] = biological target: Potassium voltage-gated channel subfamily KQT member 1 (Homo sapiens) (UniProt P51787); assay: KCNQ1 activators by electrophysiology – IonWorks patch clamp, KCNQ1-CHO cells, orthogonal assay for KCNQ1 potentiator project, confirmation (AID 493184); settings: automated patch clamp current, at 10 µM; stronger effect = higher value
Method in brief: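 Test system: KCNQ1-expressing CHO cells. Medium: pH 7.4 external bath. Probe or stimulus: voltage step from -90 mV holding to +40 mV, 2,000 ms. Compound: 10 µM final, single point. Detection: automated perforated-patch electrophysiology. Read-out: percent current increase versus pre-compound level. Repeats: two replicates.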

Sequence of Potassium voltage-gated channel subfamily KQT member 1 (Homo sapiens) (P51787 whole entry, looked up): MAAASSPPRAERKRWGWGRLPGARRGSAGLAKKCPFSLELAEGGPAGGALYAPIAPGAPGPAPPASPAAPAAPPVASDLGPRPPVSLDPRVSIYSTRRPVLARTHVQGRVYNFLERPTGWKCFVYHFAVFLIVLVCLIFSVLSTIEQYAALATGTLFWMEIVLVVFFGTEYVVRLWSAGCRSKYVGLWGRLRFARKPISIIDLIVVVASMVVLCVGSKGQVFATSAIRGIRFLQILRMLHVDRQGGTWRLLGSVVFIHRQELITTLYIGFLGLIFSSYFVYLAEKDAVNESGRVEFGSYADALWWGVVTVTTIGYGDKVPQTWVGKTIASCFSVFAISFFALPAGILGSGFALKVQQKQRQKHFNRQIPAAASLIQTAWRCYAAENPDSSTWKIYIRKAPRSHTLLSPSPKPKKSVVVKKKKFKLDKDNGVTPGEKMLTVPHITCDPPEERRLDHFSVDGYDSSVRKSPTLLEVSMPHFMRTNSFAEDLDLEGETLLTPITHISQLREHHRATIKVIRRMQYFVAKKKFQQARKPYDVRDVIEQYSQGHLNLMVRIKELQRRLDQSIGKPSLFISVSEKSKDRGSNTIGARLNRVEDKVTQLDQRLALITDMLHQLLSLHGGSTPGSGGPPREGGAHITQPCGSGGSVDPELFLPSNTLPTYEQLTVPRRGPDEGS
Sequence of Potassium voltage-gated channel subfamily KQT member 2 (Rattus norvegicus) (O88943 whole entry, looked up): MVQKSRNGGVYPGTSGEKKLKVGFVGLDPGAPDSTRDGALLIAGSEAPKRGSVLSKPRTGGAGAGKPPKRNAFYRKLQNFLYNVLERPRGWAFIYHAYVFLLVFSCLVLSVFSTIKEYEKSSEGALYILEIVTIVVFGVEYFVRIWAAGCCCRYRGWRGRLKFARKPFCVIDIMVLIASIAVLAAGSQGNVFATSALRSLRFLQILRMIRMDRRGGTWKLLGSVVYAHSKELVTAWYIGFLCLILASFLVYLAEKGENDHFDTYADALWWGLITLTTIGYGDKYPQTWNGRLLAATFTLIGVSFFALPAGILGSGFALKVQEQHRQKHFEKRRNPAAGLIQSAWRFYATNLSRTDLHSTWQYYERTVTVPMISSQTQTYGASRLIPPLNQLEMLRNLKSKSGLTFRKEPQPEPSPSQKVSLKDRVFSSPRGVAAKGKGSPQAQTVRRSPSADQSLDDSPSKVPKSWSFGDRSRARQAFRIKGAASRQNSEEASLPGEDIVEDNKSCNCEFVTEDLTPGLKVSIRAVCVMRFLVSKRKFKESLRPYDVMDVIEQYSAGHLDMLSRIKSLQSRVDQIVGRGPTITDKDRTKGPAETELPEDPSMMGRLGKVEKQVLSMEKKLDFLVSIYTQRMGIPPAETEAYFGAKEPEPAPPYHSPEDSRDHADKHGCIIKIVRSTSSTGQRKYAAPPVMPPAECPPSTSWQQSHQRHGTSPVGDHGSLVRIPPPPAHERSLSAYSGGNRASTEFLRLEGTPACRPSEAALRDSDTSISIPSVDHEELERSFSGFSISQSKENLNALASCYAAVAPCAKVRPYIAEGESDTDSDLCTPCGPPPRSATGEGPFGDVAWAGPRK

Structure (SMILES)	outcome [1]	outcome [2]	outcome [3]	outcome [4]	activation [1]	potentiation [2]	potentiation [3]
CCN(CC)C(=O)c1[nH]cnc1C(=O)NCC(=O)OC(C)(C)C	inactive	inactive	inactive	inactive	–	–	–
CNC(=O)c1nnsc1S(=O)c1ccc(Cl)cc1 (stereo not given)	inactive	inactive	inactive	inactive	–	–	–
COc1cccc(C2=NOC(C(=O)NCc3cccs3)C2)c1 (stereo not given)	inactive	inactive	inactive	inactive	–	–	–
O=C(Nc1cc(=O)[nH]c(=O)[nH]1)c1cccc(Br)c1	inactive	inactive	inactive	inactive	–	–	–
CCOc1ccc(/C=C2/SC(=O)NC2=S)cc1	–	–	–	inactive	425% (active)	138% (active)	379% (active)
CN(C)c1ccc(NC(=O)COC(=O)c2cc(Cl)ccc2[N+](=O)[O-])cc1	inactive	inactive	inactive	inactive	–	–	–
CC(=O)CSc1ncnc2sc3c(c12)CCC(C)C3 (stereo not given)	–	–	–	inactive	474% (active)	154% (active)	406% (active)
S=c1nc(-c2ccccc2)[nH]c2ccccc12	–	–	–	inactive	316% (active)	110% (active)	294% (active)
CCCCn1c(NS(=O)(=O)c2ccc(C)cc2)c(S(=O)(=O)c2ccccc2)c2nc3ccccc3nc21	inactive	inactive	inactive	inactive	–	–	–
C/C(N)=C(/C#N)C(=O)COc1ncnc2ccc(Br)cc12	inactive	inactive	inactive	inactive	–	–	–
CC(=O)N1CCN=C1SCc1ccc(F)cc1	–	–	–	inactive	355% (active)	120% (active)	329% (active)
NC(=NCCCCCCN=C(N)/N=C(\N)Nc1ccc(Cl)cc1)/N=C(\N)Nc1ccc(Cl)cc1	–	–	–	inactive	240% (active) and 259% (active)	59.5% (active) and 91.5% (active)	183% (active) and 216% (active)
O=C1CCC(C(=O)N2CCSCC2)CN1Cc1cccc(C(F)(F)F)c1 (stereo not given)	inactive	inactive	inactive	inactive	–	–	–
Cc1cc(=O)oc2cc(OCC3CC(c4ccccc4Cl)=NO3)ccc12 (stereo not given)	–	–	inactive	inactive	156% (active)	30.5% (active)	–
N#Cc1ccccc1NS(=O)(=O)c1cc2c3c(c1)CCC(=O)N3CCC2	inactive	inactive	inactive	inactive	–	–	–
Cc1ccc(C2=CSC3=NS(=O)(=O)CCN23)cc1	inactive	inactive	inactive	inactive	–	–	–
CC(=O)c1c(NC(=O)c2ccccc2)[nH]c(-c2ccccc2)nc1=S	–	–	–	inactive	230% (active)	67% (active)	236% (active)
CCn1c(SC(C)C(=O)O)nc2sc3c(c2c1=O)CCC3 (stereo not given)	–	–	–	inactive	203% (active)	42.5% (active)	230% (active)
CCOC(=O)CSc1nc2ccccc2n2c(C)nnc12	inactive	inactive	inactive	inactive	–	–	–
CCC(CC)C(=O)Nc1cc([N+](=O)[O-])ccc1Cl	inactive	inactive	inactive	inactive	–	–	–

Structure (SMILES)	outcome [1]	outcome [2]	outcome [3]	outcome [4]	activation [1]	potentiation [2]	potentiation [3]
C=CCCCN(Cc1ccccc1)S(=O)(=O)c1ccccc1Br	inactive	inactive	inactive	inactive	–	–	–
CC(C)(C)c1cc(-c2csc(Nc3ccccc3)[n+]2Cc2ccc(C(=O)O)cc2)cc(C(C)(C)C)c1O	–	–	–	inactive	327% (active)	54.5% (active)	198% (active)
CCOc1ccc(C(C#N)N2CCOCC2)cc1OC (stereo not given)	inactive	inactive	inactive	inactive	–	–	–
CC(C)CC(=O)O/N=C1\C(=O)N(c2ccccc2)c2ccccc21	inactive	inactive	inactive	inactive	–	–	–
N#CC1(c2ccc(NC(=O)c3ccccc3F)cc2)CCCC1	inactive	inactive	inactive	inactive	–	–	–
CC(=O)Nc1c2c(nn1-c1ccc(C)cc1)CS(=O)(=O)C2	inactive	inactive	inactive	inactive	–	–	–
CCCc1nc(SCC(=O)Nc2cc(Cl)ccc2OC)c2c(=O)n(C)c(=O)n(C)c2n1	inactive	inactive	inactive	inactive	–	–	–
CCS(=O)(=O)Nc1ccc(C(=O)CC2(O)C(=O)Nc3ccccc32)cc1 (stereo not given)	inactive	inactive	inactive	inactive	–	–	–
CC(C)c1ccc(C(=O)NC2=NCCS2)cc1	inactive	inactive	inactive	inactive	–	–	–
Cc1cc(Nc2cc(N3CCN(C)CC3)nc(Sc3ccc(NC(=O)C4CC4)cc3)n2)n[nH]1	–	–	–	inactive	140% (active)	30% (active)	144% (active)
CC12CCC(C(=O)N(CSC(=S)N/N=C\c3ccccc3Cl)C1=O)C2(C)C (stereo not given)	–	–	–	inactive	178% (active)	47% (active)	152% (active)
COc1cc(NS(=O)(=O)c2ccc(NC(=S)NC(=O)c3sc4cc(F)ccc4c3Cl)cc2)nc(OC)n1	–	inactive	inactive	inactive	144% (active)	–	–
CC(=O)N(C)c1ccc(NC(=O)Cc2cccc3ccccc23)cc1	inactive	inactive	inactive	inactive	–	–	–
O=C(NC(=S)Nc1ccccc1Br)c1ccco1	inactive	inactive	inactive	inactive	–	–	–
COc1ccccc1C(=O)NNC(=O)C(=O)Nc1cccc(Cl)c1C	–	–	–	inactive	612% (active)	206% (active)	580% (active)
Cc1ccc(-c2c(C(=O)O)c3ccccc3[nH]c2=O)cc1	inactive	inactive	inactive	inactive	–	–	–
COC(=O)COc1ccc(-c2ccccc2)cc1C=O	–	–	–	inactive	179% (active)	34.5% (active)	216% (active)
COc1cc2c(cc1OC)CN(C(=O)COc1ccccc1[N+](=O)[O-])CC2	inactive	inactive	inactive	inactive	–	–	–
COc1cccc(-c2cn(-c3cccc(C(F)(F)F)c3)c(=S)[nH]2)c1	inactive	inactive	inactive	inactive	–	–	–
CC(C)CSC1=NSC2=NC(=O)/C(=C\c3ccccc3)C(=N)N12	–	–	–	inactive	198% (active)	58% (active)	204% (active)

Structure (SMILES)	outcome [1]	outcome [2]	outcome [3]	outcome [4]	activation [1]	potentiation [2]	potentiation [3]
O=C(Cn1ncc2c(=O)oc3ccccc3c21)N1CCN(C(=O)c2ccco2)CC1	inactive	inactive	inactive	inactive	–	–	–
O=C(NC(=S)Nc1ccccc1N1CCCC1)c1ccccc1Br	–	–	–	inactive	179% (active)	55% (active)	202% (active)
C=CCn1c(=S)[nH]c2nc3c(cc2c1=O)CCCC3	inactive	–	–	inactive	–	34% (active)	152% (active)
Cc1ccc(C)c2sc(NC(=O)c3nc4ccccc4s3)nc12	inactive	–	inactive	inactive	–	18% (active)	–
CCc1nnc(NC(=O)CN2C(=O)c3ccccc3C2=O)s1	inactive	inactive	inactive	inactive	–	–	–
Fc1ccccc1/C=N/NC(=S)Nc1ccc(Cl)cc1Cl	inactive	–	inactive	inactive	–	66.5% (active)	–
Cc1cccc(C(=O)NNC(=O)C(=O)NC(C)(C)C)c1	–	–	–	inactive	159% (active)	30.5% (active)	146% (active)
COc1ccc(C(=O)Nc2ccnn2C2CCN(Cc3ccncc3)CC2)cc1	inactive	inactive	inactive	inactive	–	–	–
Oc1c(Br)cc(Br)cc1/C=N/c1nc2c(s1)CCCC2	–	–	inactive	inactive	186% (active)	22% (active)	–
CC(=O)OCC(=O)[C@@]1(OC(C)=O)[C@@H](C)C[C@H]2[C@@H]3C[C@H](F)C4=CC(=O)C=C[C@]4(C)[C@@]3(F)[C@@H](O)C[C@@]21C	inactive	inactive	inactive	inactive	–	–	–
O=c1c2ccccc2[nH]c(=S)n1CCC1=CCCCC1	–	–	–	inactive	212% (active)	46% (active)	196% (active)
O=C(CN(c1ccc(Cl)cc1)S(=O)(=O)c1ccc(Cl)c([N+](=O)[O-])c1)NCCc1ccc(F)cc1	inactive	inactive	inactive	inactive	–	–	–
Cc1sc2nc[nH]c(=S)c2c1-c1ccccc1	–	–	–	inactive	289% (active)	93.5% (active)	304% (active)
COc1cccc2sc(Nc3nnc(-c4ccc(F)cc4)o3)nc12	–	–	–	inactive	394% (active)	202% (active)	521% (active)
CC(/C=N/NC(=O)c1cc(-c2cccs2)[nH]n1)=C\c1ccccc1	–	–	–	inactive	184% (active)	116% (active)	250% (active)
O=C(c1ccco1)N1CCN(S(=O)(=O)c2ccc(F)cc2)CC1	inactive	inactive	inactive	inactive	–	–	–
C/C(N)=C(/C#N)C(=O)CSc1nc2ccccc2c(=O)n1Cc1ccc(F)cc1	–	–	–	inactive	178% (active)	48.5% (active)	194% (active)
CC(C)c1nc2oc3c(NCC4CCCO4)ncnc3c2c2c1COC(C)(C)C2 (stereo not given)	inactive	inactive	inactive	inactive	–	–	–
CCc1ccc(S(=O)(=O)NC(=S)NC2CCCCC2)cc1	–	–	–	inactive	330% (active)	108% (active)	312% (active)
C=C(C)CNC(=O)c1ccc(OC2CCN(C(=O)COC)CC2)cc1	inactive	inactive	inactive	inactive	–	–	–
